The test system of data set [1] is HCT-116. Kind of data set: Antitumour activity against human HCT116 cells xenografted in nude mouse assessed as tumour growth inhibition at 10 mg/kg, ig administered every 3 days for 3 weeks and measured after 3 weeks relative to control. In kind it is functional. The following applies: HCT-116, po, read-out: TGI. The procedure, abridged: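 HCT-116 cells (5 × 10^6 per animal) injected into right flank of nude mice; at ~100 mm³ tumours, randomized into groups of 6. Dosed 10 mg/kg in 5% CMC-Na intragastrically every three days for three weeks; vehicle control 5% CMC-Na. Body weight and tumour size recorded every three days, volume = 0.5 × length × width²; tumours excised and weighed at end. Mean ± SD.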

For data set [2], the target named is Serine/threonine-protein kinase mTOR (Homo sapiens, UniProt P42345). Put plainly: Inhibition of mTOR (unknown origin).
Data set [3] has as its system HCT-116. Put plainly: Antiproliferative activity against human HCT116 cells assessed as reduction in cell viability after 48 hrs by MTT assay. The format is functional, cell-based. The settings on record: HCT-116, 48 h.
The next data set concerns A549. Kind of data set: Antiproliferative activity against human A549 cells assessed as reduction in cell viability after 48 hrs by MTT assay. In kind it is functional, cell-based. The settings on record: A549, 48 h.
The subject of another data set is Huh-7. Put plainly: Antiproliferative activity against human HuH7 cells assessed as reduction in cell viability after 48 hrs by MTT assay. In kind it is functional, cell-based. The settings on record: Huh-7, 48 h. (In general: Tetrazolium dyes change colour on reduction, which living cells bring about.)
In a further data set the test system is HL-60. Kind of data set: Antiproliferative activity against human HL60 cells assessed as reduction in cell viability after 48 hrs by MTT assay. The format is functional, cell-based. The settings on record: HL-60, 48 h.
The target of data set [4] is Phosphatidylinositol 4,5-bisphosphate 3-kinase catalytic subunit alpha isoform (Homo sapiens, UniProt P42336). Put plainly: Inhibition of PI3Kalpha (unknown origin) using diC8-PI(4,5)P2 as substrate incubated for 3 hrs in presence of ATP by fluorescence polarization assay. Summed up: (§1)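 Fluorescence polarization competition assay, 10 μL reactions at pH 7: 2.5 mM MgCl₂, 5 mM HEPES, ATP, 10 mM DTT, 50 ng PI3K isoform, diC8-PI(4,5)P2 substrate. After 3 h at room temperature, reactions were chelator-quenched. Phosphoinositide binding protein and fluorophore-labelled tracer were added, then 1 h dark equilibration and polarization read.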
On the technique in general: In fluorescence polarisation assays a small probe gives low polarisation when free and higher when bound to something large.

In data set [5] the target is Phosphatidylinositol 4,5-bisphosphate 3-kinase catalytic subunit beta isoform (Homo sapiens, UniProt P42338). Put plainly: Inhibition of PI3Kbeta (unknown origin) using diC8-PI(4,5)P2 as substrate incubated for 3 hrs in presence of ATP by fluorescence polarization assay. Summed up: as §1
The target of data set [6] is Phosphatidylinositol 4,5-bisphosphate 3-kinase catalytic subunit gamma isoform (Homo sapiens, UniProt P48736). Kind of data set: Inhibition of PI3Kgamma (unknown origin) using diC8-PI(4,5)P2 as substrate incubated for 3 hrs in presence of ATP by fluorescence polarization assay. The procedure, abridged:
as §1

Data set [7] has as its target T1, Phosphatidylinositol 4,5-bisphosphate 3-kinase catalytic subunit delta isoform (Homo sapiens, UniProt O00329).
T1 sequence (O00329 whole entry): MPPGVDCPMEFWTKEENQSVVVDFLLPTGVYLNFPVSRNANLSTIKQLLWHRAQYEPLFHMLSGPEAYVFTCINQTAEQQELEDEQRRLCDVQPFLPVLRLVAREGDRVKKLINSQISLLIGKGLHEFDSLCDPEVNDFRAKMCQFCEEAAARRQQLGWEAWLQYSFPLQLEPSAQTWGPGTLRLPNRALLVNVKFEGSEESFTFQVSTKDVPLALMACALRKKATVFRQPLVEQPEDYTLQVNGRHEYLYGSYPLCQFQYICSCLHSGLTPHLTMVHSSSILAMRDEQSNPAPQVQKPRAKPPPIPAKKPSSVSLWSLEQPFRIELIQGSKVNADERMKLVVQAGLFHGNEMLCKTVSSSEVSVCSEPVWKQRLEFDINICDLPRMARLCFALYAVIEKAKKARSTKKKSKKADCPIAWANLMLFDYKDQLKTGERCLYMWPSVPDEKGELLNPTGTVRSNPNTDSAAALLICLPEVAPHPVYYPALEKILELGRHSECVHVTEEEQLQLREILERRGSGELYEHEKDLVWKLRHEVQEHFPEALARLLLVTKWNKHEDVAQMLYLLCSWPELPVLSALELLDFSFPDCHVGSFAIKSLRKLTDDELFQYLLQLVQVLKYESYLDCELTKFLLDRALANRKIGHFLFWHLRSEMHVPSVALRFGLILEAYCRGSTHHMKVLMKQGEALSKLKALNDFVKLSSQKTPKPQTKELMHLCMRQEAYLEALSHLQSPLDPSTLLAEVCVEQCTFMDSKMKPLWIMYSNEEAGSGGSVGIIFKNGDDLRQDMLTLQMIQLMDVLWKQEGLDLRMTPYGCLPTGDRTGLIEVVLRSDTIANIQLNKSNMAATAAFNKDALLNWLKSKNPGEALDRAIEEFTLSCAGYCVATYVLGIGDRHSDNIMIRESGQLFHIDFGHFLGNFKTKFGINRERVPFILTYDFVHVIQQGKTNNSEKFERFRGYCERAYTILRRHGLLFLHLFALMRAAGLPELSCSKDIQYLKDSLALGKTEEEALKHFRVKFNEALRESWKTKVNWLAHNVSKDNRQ
Kind of data set: Inhibition of PI3Kdelta (unknown origin) using diC8-PI(4,5)P2 as substrate incubated for 3 hrs in presence of ATP by fluorescence polarization assay. The procedure, abridged: as §1

Data set [8] in a line: Cytotoxicity against human 293T cells. In kind it is cell-based. The settings on record: HEK-293T cells.

One may read the IC50 as the midpoint of a concentration-inhibition curve. The term CC50 denotes the concentration at which the toxic effect on the cells reaches its halfway point. High values mean lower toxicity to the cells, low ones greater toxicity to the cells.

Sequence of Phosphatidylinositol 4,5-bisphosphate 3-kinase catalytic subunit alpha isoform (P42336 whole entry, canonical isoform): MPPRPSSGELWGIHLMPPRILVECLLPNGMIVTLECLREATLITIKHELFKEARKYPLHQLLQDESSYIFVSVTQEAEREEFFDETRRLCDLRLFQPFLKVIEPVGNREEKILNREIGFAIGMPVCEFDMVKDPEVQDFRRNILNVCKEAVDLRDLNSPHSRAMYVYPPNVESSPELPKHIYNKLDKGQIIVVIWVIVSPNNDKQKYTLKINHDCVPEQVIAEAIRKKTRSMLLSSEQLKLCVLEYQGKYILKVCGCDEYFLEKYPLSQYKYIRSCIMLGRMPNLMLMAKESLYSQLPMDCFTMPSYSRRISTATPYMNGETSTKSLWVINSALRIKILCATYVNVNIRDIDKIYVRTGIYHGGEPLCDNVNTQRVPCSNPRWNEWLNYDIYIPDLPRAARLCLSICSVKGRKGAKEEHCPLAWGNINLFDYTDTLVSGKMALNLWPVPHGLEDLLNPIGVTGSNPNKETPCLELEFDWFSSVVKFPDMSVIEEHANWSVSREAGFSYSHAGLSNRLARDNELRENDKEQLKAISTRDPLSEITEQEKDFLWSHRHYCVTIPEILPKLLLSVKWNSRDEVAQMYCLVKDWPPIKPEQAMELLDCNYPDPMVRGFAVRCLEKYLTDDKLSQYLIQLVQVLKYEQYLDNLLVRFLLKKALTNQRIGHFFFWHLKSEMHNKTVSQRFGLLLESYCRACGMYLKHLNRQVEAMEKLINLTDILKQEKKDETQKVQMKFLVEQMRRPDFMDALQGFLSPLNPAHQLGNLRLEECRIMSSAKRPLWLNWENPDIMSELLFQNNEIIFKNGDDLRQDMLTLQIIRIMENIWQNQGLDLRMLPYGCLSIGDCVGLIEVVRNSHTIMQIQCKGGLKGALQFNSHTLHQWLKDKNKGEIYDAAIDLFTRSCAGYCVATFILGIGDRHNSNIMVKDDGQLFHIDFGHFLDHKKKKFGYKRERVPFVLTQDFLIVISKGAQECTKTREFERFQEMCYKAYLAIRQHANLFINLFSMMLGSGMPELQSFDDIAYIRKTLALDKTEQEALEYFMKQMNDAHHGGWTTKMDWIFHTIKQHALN
Sequence of Phosphatidylinositol 4,5-bisphosphate 3-kinase catalytic subunit gamma isoform (P48736 whole entry, canonical isoform): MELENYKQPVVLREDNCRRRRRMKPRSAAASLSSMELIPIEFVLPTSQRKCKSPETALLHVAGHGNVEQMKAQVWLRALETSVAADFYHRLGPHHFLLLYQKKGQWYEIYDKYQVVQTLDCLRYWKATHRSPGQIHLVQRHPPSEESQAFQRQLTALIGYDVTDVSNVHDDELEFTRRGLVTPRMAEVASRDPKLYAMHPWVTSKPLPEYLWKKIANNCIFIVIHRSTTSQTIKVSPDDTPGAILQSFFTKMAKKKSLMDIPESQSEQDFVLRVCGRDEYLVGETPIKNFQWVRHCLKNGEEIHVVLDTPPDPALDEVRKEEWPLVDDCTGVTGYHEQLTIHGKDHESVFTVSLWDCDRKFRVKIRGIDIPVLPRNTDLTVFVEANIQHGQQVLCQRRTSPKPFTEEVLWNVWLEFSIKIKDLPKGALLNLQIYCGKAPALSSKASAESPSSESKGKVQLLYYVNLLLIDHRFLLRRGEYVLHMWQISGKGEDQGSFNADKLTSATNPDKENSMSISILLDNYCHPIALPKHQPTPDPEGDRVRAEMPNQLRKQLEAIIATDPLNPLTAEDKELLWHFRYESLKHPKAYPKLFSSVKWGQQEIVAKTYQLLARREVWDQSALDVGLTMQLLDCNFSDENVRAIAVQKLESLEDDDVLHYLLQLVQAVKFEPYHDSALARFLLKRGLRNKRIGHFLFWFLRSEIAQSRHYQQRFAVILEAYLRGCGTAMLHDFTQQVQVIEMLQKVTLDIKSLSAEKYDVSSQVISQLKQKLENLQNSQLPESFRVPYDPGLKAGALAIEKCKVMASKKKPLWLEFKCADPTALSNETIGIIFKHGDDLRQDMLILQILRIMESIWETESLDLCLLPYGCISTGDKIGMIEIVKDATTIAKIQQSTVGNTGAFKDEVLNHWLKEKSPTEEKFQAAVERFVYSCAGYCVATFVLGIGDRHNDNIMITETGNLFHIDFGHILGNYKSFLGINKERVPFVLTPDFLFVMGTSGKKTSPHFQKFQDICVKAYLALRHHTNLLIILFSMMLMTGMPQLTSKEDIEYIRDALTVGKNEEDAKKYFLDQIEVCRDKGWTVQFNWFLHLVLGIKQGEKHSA
Sequence of Phosphatidylinositol 4,5-bisphosphate 3-kinase catalytic subunit beta isoform (P42338 whole entry, canonical isoform): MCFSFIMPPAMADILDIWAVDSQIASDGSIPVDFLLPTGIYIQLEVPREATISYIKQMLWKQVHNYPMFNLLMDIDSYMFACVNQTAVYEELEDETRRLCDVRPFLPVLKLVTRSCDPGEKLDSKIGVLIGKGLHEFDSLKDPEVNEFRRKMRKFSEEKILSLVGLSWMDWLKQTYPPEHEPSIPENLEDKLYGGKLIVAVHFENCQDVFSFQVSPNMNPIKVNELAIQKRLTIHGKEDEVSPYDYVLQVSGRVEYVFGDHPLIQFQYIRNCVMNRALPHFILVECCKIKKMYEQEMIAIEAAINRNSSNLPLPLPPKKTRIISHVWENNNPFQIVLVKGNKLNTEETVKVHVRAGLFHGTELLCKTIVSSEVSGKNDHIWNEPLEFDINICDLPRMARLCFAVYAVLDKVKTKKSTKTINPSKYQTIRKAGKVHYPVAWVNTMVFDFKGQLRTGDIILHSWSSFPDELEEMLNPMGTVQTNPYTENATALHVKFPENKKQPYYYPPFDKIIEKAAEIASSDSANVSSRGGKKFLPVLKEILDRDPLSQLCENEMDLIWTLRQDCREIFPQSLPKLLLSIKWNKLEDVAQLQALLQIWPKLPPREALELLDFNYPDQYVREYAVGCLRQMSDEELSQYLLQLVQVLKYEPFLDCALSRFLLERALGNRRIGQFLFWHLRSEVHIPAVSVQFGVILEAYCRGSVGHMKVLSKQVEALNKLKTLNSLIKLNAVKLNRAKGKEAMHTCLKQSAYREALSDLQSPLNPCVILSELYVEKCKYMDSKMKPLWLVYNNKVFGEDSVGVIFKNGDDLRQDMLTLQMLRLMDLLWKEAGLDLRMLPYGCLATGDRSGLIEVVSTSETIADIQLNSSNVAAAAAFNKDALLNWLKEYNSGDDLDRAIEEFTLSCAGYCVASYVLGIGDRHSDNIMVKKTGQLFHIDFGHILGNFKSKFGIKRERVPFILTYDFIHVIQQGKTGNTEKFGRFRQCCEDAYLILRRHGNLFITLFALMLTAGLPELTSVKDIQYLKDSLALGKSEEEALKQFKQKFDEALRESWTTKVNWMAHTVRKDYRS

In the case of `O=c1cc(N2CCOCC2)oc2c(-c3ccccc3)cccc12` [LY-294002], the inhibition in vivo at 10 mg/kg in the data set with HCT-116 [1] was 35.2%. Also, the IC50 in [2] was above 10 µM.
Regarding `O=c1oc2ccccc2c2nn(CN3CCN(S(=O)(=O)c4ccc(F)cc4)CC3)cc12`, the IC50 in the data set on HCT-116 [3] is 2.45 µM; with A549, 5.11 µM; in the data set with Huh-7, 6.44 µM; in the data set on HL-60 it was 6.33 µM; in [4], 8.91 µM; in data set [5], above 10 µM. The IC50 was determined as 7.51 µM in [6], 9.76 µM in data set [7] and 9.12 µM in data set [2]. In data set [8], the CC50 stood at 298 µM.
On to `O=c1oc2ccccc2c2nn(CN3CCN(S(=O)(=O)c4ccc([N+](=O)[O-])cc4)CC3)cc12`, for which the 50% inhibitory concentration (IC50) turned out to be 0.92 µM in the data set on HCT-116 [3]; 2.1 µM in the data set with A549; 2.82 µM with Huh-7; 2.67 µM in the data set with HL-60; 2.63 µM in [4]; 4.14 µM in data set [5]. Also, the IC50 in data set [6] was 4.01 µM; in [7], 5.45 µM; in data set [2], above 10 µM. The same compound came in with a CC50 in [8] of 347 µM.

These data come from ChEMBL document CHEMBL4359902, “Development of novel chromeno[4,3-c]pyrazol-4(2H)-one derivates bearing sulfonylpiperazine as antitumor inhibitors targeting PI3Kα” (Eur J Med Chem, 2019).
